Laboratory results as given in ChEMBL document CHEMBL4732034, “Amino alcohol acrylonitriles as broad spectrum and tumour selective cytotoxic agents” (RSC Med Chem, 2021).

Assays:
HT-29 = experiment: Cytotoxicity against human HT29 cells assessed as growth inhibition measured after 72 hrs by SRB assay; assay type: functional
Outline: (§1)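 Cancer lines were kept in DMEM with 10% FBS and glutamine at 37 °C, 5% CO2, and seeded at 2500–4000 cells per well in duplicate. Compound (from 40 mM DMSO stocks) was added 24 h after plating and left for 72 h. Cells were TCA-fixed, stained with SRB and read at 540 nm. GI50 came from an eight-point dose-response, using the change from day-0 optical density, with three to four independent replicates.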

MIA PaCa-2 = experiment: Cytotoxicity against human MIA cells assessed as growth inhibition measured after 72 hrs by SRB assay; assay type: functional; outline: as §1
A-431 = experiment: Cytotoxicity against human A431 cells assessed as growth inhibition measured after 72 hrs by SRB assay; assay type: functional; outline: as §1
NCI-H460 = experiment: Cytotoxicity against human H460 cells assessed as growth inhibition measured after 72 hrs by SRB assay; assay type: functional; outline: as §1
U-87 MG = experiment: Cytotoxicity against human U87 cells assessed as growth inhibition measured after 72 hrs by SRB assay; assay type: functional, U-87MG ATCC; outline: as §1
MCF7 = experiment: Cytotoxicity against human MCF-7 cells assessed as growth inhibition measured after 72 hrs by SRB assay; assay type: functional; outline: as §1
A2780 = experiment: Cytotoxicity against human A2780 cells assessed as growth inhibition measured after 72 hrs by SRB assay; assay type: functional; outline: as §1
[1] = Cytotoxicity against human SJG2 cells assessed as growth inhibition measured after 72 hrs by SRB assay; assay type: functional; conditions: SJ-G2; outline: as §1
DU-145 = experiment: Cytotoxicity against human DU-145 cells assessed as growth inhibition measured after 72 hrs by SRB assay; assay type: functional; outline: as §1
[2] = Cytotoxicity against human MCF10A cells assessed as growth inhibition measured after 72 hrs by SRB assay; assay type: cell-based, MCF-10A
BE(2)-C = experiment: Cytotoxicity against human BE2C cells assessed as growth inhibition measured after 72 hrs by SRB assay; assay type: functional; outline: as §1
[3] = Selectivity index, ratio of GI50 for human MCF10A cells to GI50 for human HT-29 cells by SRB assay; assay type: toxicity; conditions: MCF10A cells versus HT-29 cells, read-out: RatioGI50
Outline: (§2)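 Fold selectivity is the MCF10A GI50 divided by the cancer-line GI50. Each GI50 is from the 72 h SRB assay: eight-point dose-response, day-0 optical density baseline, three to four separate replicates.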

[4] = Selectivity index, ratio of GI50 for human MCF10A cells to GI50 for human MCF-7 cells by SRB assay; assay type: toxicity; conditions: MCF10A cells versus MCF-7 cells, read-out: RatioGI50; outline: as §2

Structure (SMILES) | GI50 (HT-29) | GI50 (MIA PaCa-2) | GI50 (A-431) | GI50 (NCI-H460) | GI50 (U-87 MG) | GI50 (MCF7) | GI50 (A2780) | GI50 [1] | GI50 (DU-145) | GI50 at 72 h [2] | GI50 (BE(2)-C) | selectivity ratio [3] | selectivity ratio [4]
CN1CCN(CC(O)COc2ccc(/C=C(\C#N)c3ccc(Cl)c(Cl)c3)cc2)CC1 (racemic) | 1.2 µM | 2.6 µM | 1.8 µM | 2.6 µM | 2.7 µM | 2.3 µM | 2.5 µM | 2.2 µM | 2.4 µM | 2.4 µM | 2.4 µM | – | –
N#C/C(=C\c1ccc(OCC(O)CN2CCN(c3ccc([N+](=O)[O-])cc3)CC2)cc1)c1ccc(Cl)c(Cl)c1 (racemic) | > 50 µM | > 50 µM | > 50 µM | > 50 µM | > 50 µM | > 50 µM | > 50 µM | > 50 µM | > 50 µM | > 50 µM | > 50 µM | – | –
N#C/C(=C\c1ccc(OCC(O)CN2CCOCC2)cc1)c1ccc(Cl)c(Cl)c1 (racemic) | 3.1 µM | 13 µM | 3 µM | 8.7 µM | 17 µM | 5.3 µM | 8.9 µM | 9.3 µM | 13 µM | 5.6 µM | 3 µM | – | –
Cc1ccc(N2CCN(CC(O)COc3ccc(/C=C(\C#N)c4ccc(Cl)c(Cl)c4)cc3)CC2)cc1 (racemic) | 2.6 µM | 3 µM | 3.1 µM | 2.5 µM | 6 µM | 2.3 µM | 3 µM | 2.9 µM | 2.7 µM | 3.5 µM | 2.7 µM | – | –
CC1CCCCN1CC(O)COc1ccc(/C=C(\C#N)c2ccc(Cl)c(Cl)c2)cc1 (racemic) | 0.36 µM | 2.7 µM | 1.6 µM | 2.7 µM | 2.9 µM | 2.1 µM | 2.7 µM | 2.8 µM | 3 µM | 2.5 µM | 2.4 µM | 6.9 | –
N#C/C(=C\c1ccc(OCC(O)CNC2CCCCC2)cc1)c1ccc(Cl)c(Cl)c1 (racemic) | 2 µM | 2.7 µM | 2.2 µM | 2.2 µM | 2.8 µM | 2.7 µM | 2.9 µM | 2.7 µM | 2.4 µM | 2.8 µM | 2.8 µM | – | –
N#C/C(=C\c1ccc(OCC(O)CNc2ccc(Cl)cc2)cc1)c1ccc(Cl)c(Cl)c1 (racemic) | 7 µM | 14 µM | 15 µM | 11 µM | 16 µM | 11 µM | 10 µM | 15 µM | 15 µM | 17 µM | 14 µM | – | –
COc1ccc(NCC(O)COc2ccc(/C=C(\C#N)c3ccc(Cl)c(Cl)c3)cc2)cc1 (racemic) | 3.7 µM | 27 µM | 62 µM | 16 µM | 29 µM | 5.2 µM | 17 µM | 32 µM | 28 µM | 19 µM | 41 µM | 5.1 | 3.6
N#C/C(=C\c1ccc(OCC(O)CNc2ccc(Br)cc2)cc1)c1ccc(Cl)c(Cl)c1 (racemic) | 6 µM | 11 µM | 11 µM | 6.8 µM | 16 µM | 5.3 µM | 10 µM | 11 µM | 13 µM | 13 µM | 11 µM | – | –
N#C/C(=C\c1ccc(OCC(O)CNC23CC4CC(CC(C4)C2)C3)cc1)c1ccc(Cl)c(Cl)c1 (racemic) | 0.89 µM | 1.9 µM | 2.1 µM | 1.8 µM | 2.5 µM | 2 µM | 1.7 µM | 2 µM | 2.5 µM | 2.5 µM | 2.2 µM | – | –
N#C/C(=C\c1ccc(OCC(O)CN2CCCCCC2)cc1)c1ccc(Cl)c(Cl)c1 (racemic) | 1.7 µM | 5.5 µM | 2.9 µM | 3.5 µM | 3.8 µM | 2.8 µM | 3 µM | 5.3 µM | 4.6 µM | 3.1 µM | 2.6 µM | – | –
CN(C)CC(O)COc1ccc(/C=C(\C#N)c2ccc(Cl)c(Cl)c2)cc1 (racemic) | 0.75 µM | 2.3 µM | 1.6 µM | 2.8 µM | 3.2 µM | 1.9 µM | 2.5 µM | 2.7 µM | 2.7 µM | 2.8 µM | 2.5 µM | 3.7 | –
N#C/C(=C\c1ccc(OCC(O)CN2CCCCC2)cc1)c1ccc(Cl)c(Cl)c1 (racemic) | 0.66 µM | 2.6 µM | 2.1 µM | 3 µM | 3 µM | 2.5 µM | 2.7 µM | 2.5 µM | 2.9 µM | 2.5 µM | 2.5 µM | 3.8 | –
N#C/C(=C\c1ccc(OCC(O)CN2CCN(c3ccccc3)CC2)cc1)c1ccc(Cl)c(Cl)c1 (racemic) | 3.3 µM | 5.7 µM | 6.3 µM | 4 µM | 5.4 µM | 4.1 µM | 6.3 µM | 9 µM | 3.5 µM | 4.8 µM | 16 µM | – | –
CC1CCCN(CC(O)COc2ccc(/C=C(\C#N)c3ccc(Cl)c(Cl)c3)cc2)C1 (racemic) | 2.4 µM | 3.3 µM | 2.5 µM | 2.9 µM | 2.8 µM | 2.3 µM | 2.8 µM | 2.8 µM | 4 µM | 2.5 µM | 2.6 µM | – | –
N#C/C(=C\c1ccc(OCC(O)CN2CCN(c3ccc(C(F)(F)F)cc3)CC2)cc1)c1ccc(Cl)c(Cl)c1 (racemic) | – | > 50 µM | > 50 µM | > 50 µM | > 50 µM | > 50 µM | > 50 µM | > 50 µM | > 50 µM | > 50 µM | > 50 µM | – | –
N#C/C(=C\c1ccc(OCC(O)CN2CCN(c3ccc(Cl)cc3)CC2)cc1)c1ccc(Cl)c(Cl)c1 (racemic) | 9 µM | 17 µM | 27 µM | 28 µM | > 50 µM | 15 µM | 15 µM | 24 µM | 32 µM | 18 µM | > 50 µM | – | –
N#C/C(=C\c1ccc(OCC(O)CN2CCCC2)cc1)c1ccc(Cl)c(Cl)c1 (racemic) | 1.5 µM | 5.6 µM | 2.6 µM | 3 µM | 5.6 µM | 2.8 µM | 2.7 µM | 3.7 µM | 4.2 µM | 2.9 µM | 2.8 µM | – | –
N#C/C(=C\c1ccc(OCC(O)CN2CCC(c3ccccc3)CC2)cc1)c1ccc(Cl)c(Cl)c1 (racemic) | 1.9 µM | 2.4 µM | 2.6 µM | 2.7 µM | 2.9 µM | 2.5 µM | 2.7 µM | 2.5 µM | 2.7 µM | 2.5 µM | 2.6 µM | – | –
CC(=O)c1ccc(N2CCN(CC(O)COc3ccc(/C=C(\C#N)c4ccc(Cl)c(Cl)c4)cc3)CC2)cc1 (racemic) | 7.7 µM | > 50 µM | 30 µM | > 50 µM | > 50 µM | 11 µM | 40 µM | > 50 µM | 12 µM | 7.5 µM | > 50 µM | – | –
Cc1ccc(CN2CCN(CC(O)COc3ccc(/C=C(\C#N)c4ccc(Cl)c(Cl)c4)cc3)CC2)cc1 (racemic) | 1.4 µM | 2.6 µM | 2.4 µM | 2.7 µM | 3.6 µM | 1.7 µM | 1.5 µM | 2.4 µM | 4.5 µM | 2.4 µM | 2 µM | – | –
N#C/C(=C\c1ccc(OCC(O)CNC2C3CC4CC(C3)CC2C4)cc1)c1ccc(Cl)c(Cl)c1 (racemic) | 1.4 µM | 2.4 µM | 2.8 µM | 2.7 µM | 2.7 µM | 2.1 µM | 2.5 µM | 2.6 µM | 2.6 µM | 2.7 µM | 2.6 µM | – | –
CC1CCN(CC(O)COc2ccc(/C=C(\C#N)c3ccc(Cl)c(Cl)c3)cc2)CC1 (racemic) | 1.7 µM | 3.4 µM | 2.6 µM | 2.9 µM | 2.9 µM | 2.3 µM | 2.7 µM | 3 µM | 4.6 µM | 2.7 µM | 2.6 µM | – | –
